Assay results: ChEMBL document CHEMBL3272177, “Hypolipidemic alkoxybenzoic acids” (1976)

Assays:
Parameters in all cases: scale not given: the % may be the effect or the level left
[1] = species: Rattus norvegicus; assay: Reduction in sterol level in CFE rat […] in serum at 0.1% of diet treated through diet for 6 days relative to control; format: functional
Summary of the method: (§1)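 Compound dissolved in methanol-chloroform (1:3 v/v), mixed into ground rat chow at 0.1, 0.05 or 0.025% (w/w), and solvent evaporated; controls received solvent-treated chow. Rats fed ad libitum with water for 6 days, then killed fed and bled. Serum sterols and triglycerides measured by autoanalyzer. Values given as percent of control, mean ± SE; significance by Student's t test.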

[2] = species: Rattus norvegicus; assay: Reduction in sterol level in CFE rat […] in serum at 0.05% of diet treated through diet for 6 days relative to control; format: functional; summary of the method: as §1
[3] = species: Rattus norvegicus; assay: Reduction in sterol level in CFE rat […] at 0.025% of diet treated through diet for 6 days relative to control; format: functional, Serum; summary of the method: as §1
[4] = species: Rattus norvegicus; assay: Reduction in triglyceride level in CFE rat […] in serum at 0.1% of diet treated through diet for 6 days relative to control; format: functional; summary of the method: as §1
[5] = species: Rattus norvegicus; assay: Reduction in triglyceride level in CFE rat […] in serum at 0.05% of diet treated through diet for 6 days relative to control; format: functional; summary of the method: as §1
[6] = species: Rattus norvegicus; assay: Reduction in triglyceride level in CFE rat […] at 0.025% of diet treated through diet for 6 days relative to control; format: functional, Serum; summary of the method: as §1

| SMILES | Activity [1] | Activity [2] | Activity [3] | Activity [4] | Activity [5] | Activity [6] |
| --- | --- | --- | --- | --- | --- | --- |
| CCCCSCCCCCCCCCCCOc1ccc(C(=O)O)cc1 | 76% | 76% | 70% | 60% | 53% | 60% |
| CCCCCCCCCCCCCCCCOc1c(Br)cc(C(=O)OC)cc1[N+](=O)[O-] | 97% | 93% | 93% | 95% | 101% | 113% |
| CCCCCCCCCCCCC/C=C\COc1ccc(C(=O)OC)cc1 | 82% | 83% | 89% | 89% | 83% | 96% |
| O=C(O)c1ccc(OC2CCCCCCCCCCC2)cc1 | 86% | 94% | 87% | 87% | 81% | 97% |
| CCCCCCCCCCCCCCCCOc1c(C)cc(C(=O)O)cc1C | 97% | 89% | 78% | 82% | 79% | 68% |
| CCCCNCCCCCCCCCCCOc1ccc(C(=O)O)cc1 | 100% | 104% | 98% | 100% | 103% | 119% |
| CCCCCCCCCCCC(=O)CCOc1ccc(C(=O)O)cc1 | 92% | 89% | 89% | 74% | 75% | 84% |
| CCCCCCCCCCCCC(C)(C)Oc1ccc(C(=O)O)cc1 | 97% | 90% | 100% | 87% | 79% | 77% |
| CCCCOCCCCCCCCCCCOc1ccc(C(=O)O)cc1 | 97% | 81% | 75% | 55% | 67% | 74% |
| CCCCCCCCCCCCC/C=C/COc1ccc(C(=O)O)cc1 | 81% | 85% | 106% | 46% | 57% | 45% |
| COC(=O)c1ccc(OCCCCCCCCCCCO)cc1 | 92% | 94% | 94% | 72% | 86% | 140% |
| CCCC[S+]([O-])CCCCCCCCCCCOc1ccc(C(=O)O)cc1 (configuration not stated) | 102% | 97% | 102% | 44% | 54% | 83% |
| COCCCCCCCCCCCOc1ccc(C(=O)O)cc1 | 97% | 90% | 79% | 64% | 53% | 80% |
| CCCCNCCCCCCCCCCCOc1ccc(C(=O)OC)cc1 | 96% | 95% | 102% | 114% | 88% | 104% |
| CCCCNCCCCCCCCCCCOc1ccc(C(=O)OC)cc1.Cl | 89% | 96% | 100% | 66% | 71% | 87% |
| CCCCNC(=O)CCCCCCCCCCOc1ccc(C(=O)O)cc1 | 88% | 96% | 99% | 85% | 87% | 93% |
| CCCCCCCCCCCCCCCCOc1c(Br)cc(C(=O)OC)cc1Br | 82% | 94% | 94% | 88% | 103% | 96% |
| O=C(O)c1ccc(OCCCCCCCCCCCCS)cc1 | 79% | 81% | 88% | 26% | 46% | 61% |
| O=C(O)c1ccc(OCCCCCCCCCCCCCCCSCc2ccccc2)cc1 | 82% | 101% | 109% | 37% | 50% | 70% |
| O=C(O)c1ccc(OCCCCCCCCCCCSCc2ccccc2)cc1 | 77% | 75% | 88% | 41% | 55% | 71% |
| C=CCCCCCCCCCOc1ccc(C(=O)OC)cc1 | 90% | 94% | 97% | 58% | 52% | 65% |

| SMILES | Activity [1] | Activity [2] | Activity [3] | Activity [4] | Activity [5] | Activity [6] |
| --- | --- | --- | --- | --- | --- | --- |
| O=C(O)c1ccc(OC23CC4CC(CC(C4)C2)C3)cc1 | 88% | 87% | 90% | 85% | 89% | 85% |
| CCCCCCCCCCCCCCCCOc1ccc(C(=O)O)cc1[N+](=O)[O-] | 103% | 101% | 95% | 122% | 120% | 93% |
| COC(=O)c1ccc(OCCCCCCCCCCCCCCCO)cc1 | 93% | 98% | 96% | 89% | 104% | 98% |
| CCCCCCCCCCCC(CCOc1ccc(C(=O)O)cc1)SCc1ccccc1 (configuration not stated) | 92% | 100% | 109% | 69% | 79% | 92% |
| CCSCCCCCCCCCCCCCCCCOc1ccc(C(=O)O)cc1 | 90% | 88% | 89% | 45% | 48% | 59% |
| CC(C)CCCC(C)CCCC(C)CCCC(C)CCOc1ccc(C(=O)O)cc1 (configuration not stated) | 71% | 84% | 87% | 72% | 104% | 110% |
| CCCCCCCCCCCC(=O)CCOc1ccc(C(=O)OC)cc1 | 81% | 93% | 100% | 61% | 61% | 78% |
| CCCCSCCCCCCCCCCCOc1ccc(C(=O)OC)cc1 | 96% | 92% | 100% | 69% | 62% | 87% |
| CCCCCCCCCCCC(Cl)CCOc1ccc(C(=O)OC)cc1 (configuration not stated) | 84% | 87% | 100% | 45% | 53% | 80% |
| CCCCCCCCCCCC(CCOc1ccc(C(=O)OC)cc1)SC(C)=O (configuration not stated) | 81% | 89% | 94% | 59% | 70% | 83% |
| O=C(O)c1ccc(OCCCCCCCCCCCCCCCCS)cc1 | 83% | 82% | 82% | 37% | 35% | 51% |
| CCCCCCCCCCCCCCCCOc1c(Cl)cc(C(=O)O)cc1Cl | 103% | 105% | 98% | 103% | 89% | 100% |
| CCOCCCCCCCCCCCOc1ccc(C(=O)O)cc1 | 95% | 109% | 103% | 63% | 73% | 66% |
| CCCCCCCCCCCC1OC1CCCOc1ccc(C(=O)O)cc1 (configuration not stated) | 85% | 85% | 90% | 55% | 52% | 74% |
| CCCCNC(=O)CCCCCCCCCCOc1ccc(C(=O)OC)cc1 | 96% | 100% | 99% | 81% | 97% | 95% |
| CCCCCCCCCCCCCCCCOc1c(I)cc(C(=O)O)cc1I | 93% | 85% | 94% | 105% | 86% | 96% |
| O=C(O)c1ccc(OCC2CCCCCCCCCCC2)cc1 | 101% | 105% | 104% | 160% | 130% | 123% |
| C=CCCCCCCCC/C=C/CCCOc1ccc(C(=O)O)cc1 | 74% | 87% | 92% | 83% | 96% | 83% |
| CCCCCCCCCCCCCCCCOc1ccc(C(=O)O)cc1Cl | 103% | 97% | 108% | 75% | 87% | 69% |
| CC[S+]([O-])CCCCCCCCCCCCCCCCOc1ccc(C(=O)O)cc1 (configuration not stated) | 94% | 81% | 89% | 55% | 80% | 87% |
| CCCCCCCCCCCCCC(C)(C)Oc1ccc(C(=O)O)cc1 | 100% | 120% | 92% | 83% | 105% | 127% |
